Here are results for 59 molecules from ChEMBL document CHEMBL1138609, “Amiloride derived inhibitors of acid-sensing ion channel-3 (ASIC3)” (Bioorg Med Chem Lett, 2009).

Data set [1] addresses T1, Acid-sensing ion channel 3 (Homo sapiens) (UniProt Q9UHC3).
T1 sequence (whole entry): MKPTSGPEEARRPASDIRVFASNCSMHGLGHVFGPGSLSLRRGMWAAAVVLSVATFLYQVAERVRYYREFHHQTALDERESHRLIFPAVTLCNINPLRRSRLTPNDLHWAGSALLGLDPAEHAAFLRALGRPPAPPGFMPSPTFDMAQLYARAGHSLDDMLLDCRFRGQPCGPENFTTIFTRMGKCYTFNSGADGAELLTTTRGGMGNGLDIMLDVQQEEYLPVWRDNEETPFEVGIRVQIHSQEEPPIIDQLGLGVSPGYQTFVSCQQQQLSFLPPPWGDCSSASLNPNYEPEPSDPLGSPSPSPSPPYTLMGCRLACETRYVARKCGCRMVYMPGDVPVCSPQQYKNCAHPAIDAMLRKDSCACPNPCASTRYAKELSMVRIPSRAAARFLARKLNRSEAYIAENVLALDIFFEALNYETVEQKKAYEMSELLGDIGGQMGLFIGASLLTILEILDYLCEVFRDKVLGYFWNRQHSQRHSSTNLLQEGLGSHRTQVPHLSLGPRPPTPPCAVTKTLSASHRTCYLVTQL
Description: Inhibition of ASIC3 at 20 uM assessed as inhibition of peak current by patch clamp electrophysiology relative to baseline. In short, it runs like this: (§1)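 Automated patch clamp on ASIC3 channels, used both for single-dose screening and for multi-dose follow-up. Extracellular solution: 150 NaCl, 5 KCl, 2 CaCl2, 1 MgCl2, 12 dextrose, with HEPES pH 7.4 or MES pH 5.5. Compound applied 120 s before acid. Peak current compared with vehicle or baseline peak; N = 3.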
In general terms: The patch-clamp technique gives a direct electrical read-out from membranes.

The target in data set [2] is T1, Acid-sensing ion channel 3 (Homo sapiens). Description: Inhibition of ASIC3 assessed as inhibition of peak current at 1 uM by patch clamp electrophysiology relative to baseline. In short, it runs like this: as §1
For data set [3], the target named is T2, Acid-sensing ion channel 3 (Homo sapiens, UniProt Q9UHC3).
T2 sequence (Q9UHC3 whole entry): T1 sequence (whole entry)
The data set is described as follows: Inhibition of ASIC3 assessed as inhibition of peak current by patch clamp electrophysiology. The method, boiled down:
as §1

In data set [4] the target is T3, Acid-sensing ion channel 3 (Rattus norvegicus, UniProt O35240).
T3 sequence (O35240 whole entry): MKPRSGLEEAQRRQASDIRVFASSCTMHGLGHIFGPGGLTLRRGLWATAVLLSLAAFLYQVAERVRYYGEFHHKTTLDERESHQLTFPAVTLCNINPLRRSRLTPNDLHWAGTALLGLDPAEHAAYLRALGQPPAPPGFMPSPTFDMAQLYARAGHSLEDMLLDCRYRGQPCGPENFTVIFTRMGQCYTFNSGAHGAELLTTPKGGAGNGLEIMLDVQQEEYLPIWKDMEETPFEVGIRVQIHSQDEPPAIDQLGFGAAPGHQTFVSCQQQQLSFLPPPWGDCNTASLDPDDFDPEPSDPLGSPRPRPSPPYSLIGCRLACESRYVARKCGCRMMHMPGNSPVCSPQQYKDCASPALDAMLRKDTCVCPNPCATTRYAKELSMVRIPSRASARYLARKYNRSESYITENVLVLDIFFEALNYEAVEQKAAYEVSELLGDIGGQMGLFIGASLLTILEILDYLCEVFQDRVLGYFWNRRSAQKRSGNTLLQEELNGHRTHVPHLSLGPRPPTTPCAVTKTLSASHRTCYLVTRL
Description: Inhibition of rat ASIC3 assessed as inhibition of peak current by patch clamp electrophysiology. In short, it runs like this: as §1

Data set [5] is described as follows: Plasma concentration in Sprague-Dawley rat after 30 mins. In kind it is ADME, cell-free. In short, it runs like this:
(§2)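 Rats from the CFA inflammatory pain study were sampled 30 min after dosing. Average concentrations were measured in plasma and in brain.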

Data set [6] is described as follows: Drug level in Sprague-Dawley rat brain after 30 mins. In kind it is ADME, tissue-based. As to conditions: read-out: Drug uptake. In short, it runs like this:
as §2

Data set [7] is filed under the species Rattus norvegicus. The data set is described as follows: activity against Sprague-Dawley rat complete Freund's adjuvant-induced inflammatory pain model assessed as reversal of mechanical hypersensitivity after 30 mins.
For data set [8], the system named is Rattus norvegicus. The data set is described as follows: activity against Sprague-Dawley rat complete Freund's adjuvant-induced inflammatory pain model assessed as reversal of mechanical hypersensitivity at 30 mg/kg, ip after 30 mins.

Active and inactive are the calls of the source. No cut-off for these calls is given here.

One may read the inhibition as the share of the control response that was lost under treatment. Consider `NC(N)=NC(=O)c1nc(Cl)c(N2CCOCC2)nc1N`, for which, in data set [1], the inhibition was 60%. As to `NC(N)=NC(=O)c1ncc(-c2ccccc2)nc1N`, the inhibition in data set [2] came out at 35%.

In the case of `NC(N)=NC(=O)c1nc(Cl)c(N2CCCCC2)nc1N`, the inhibition in data set [1] is 85%.

Consider `NC(N)=NC(=O)c1nc(Cl)c(NCCc2ccc(F)cc2)nc1N`, for which the inhibition in data set [2] was 32%.

Turning to `NC(N)=NC(=O)c1nc(Cl)c(N2CCCC2)nc1N`, the inhibition in data set [2] turned out to be 12%; in data set [1] it was 84%.

For `CN(c1nc(N)c(C(=O)N=C(N)N)nc1Cl)C1CCCCC1`, the inhibition in data set [1] is 57%.

On to `NC(N)=NC(=O)c1nc(Cl)c(Nc2cccc(Cl)c2)nc1N`, for which the figures for the inhibition in data set [2] and in data set [1] were 47% and 94%, respectively.

In the case of `NC(N)=NC(=O)c1nc(Cl)c(Nc2cnc3ccccc3c2)nc1N`, the inhibition in data set [2] was 28%. In the case of `NC(N)=NC(=O)c1nc(Cl)c(Oc2ccc3ccccc3c2)nc1N`, the inhibition was determined as 33% in data set [2] and 91% in data set [1].

For `NC(N)=NC(=O)c1nc(Cl)c(NCC2CCCCC2)nc1N`, the inhibition in data set [2] is 28%; in data set [1] it was 96%. On the same counts, the results for `N=C(N)NC(=O)c1nc(Cl)c(NCCc2ccccc2)nc1N` are 46% and 94%. On the same counts, the results for `NC(N)=NC(=O)c1nc(Cl)c(NCc2ccc3ccccc3c2)nc1N` are 27% and 93%. In the case of `NC(N)=NC(=O)c1ncc(-c2ccc(-c3ccccc3)cc2)nc1N`, the inhibition in data set [2] amounted to 7%. Turning to `N=C(N)NC(=O)c1nc(Cl)c(N2CCCCCC2)nc1N`, the inhibition in data set [1] was 51%.

For the molecule `Cc1cc(C)cc(-c2cnc(C(=O)N=C(N)N)c(N)n2)c1`, the inhibition in data set [2] is 39%; in data set [1], 95%. `NC(N)=NC(=O)c1nc(Cl)c(NCC(F)(F)F)nc1N`: the inhibition in data set [1] was 74%.

With `NC(N)=NC(=O)c1nc(Cl)c(NCC2CCc3ccccc3C2)nc1N` (stereo unspecified), the inhibition in data set [2] was determined as 44%. For the molecule `CCCNc1nc(N)c(C(=O)N=C(N)N)nc1Cl`, the inhibition in data set [2] was found to be 24%; in data set [1], 91%. On the same counts, the results for `CN(C)c1nc(N)c(C(=O)NC(=N)N)nc1Cl` are 37% and 91%. In the case of `CCCN(C)c1nc(N)c(C(=O)N=C(N)N)nc1Cl`, the values for the inhibition in data set [2] and in data set [1] were 32% and 91%, respectively. Take `NC(N)=NC(=O)c1nc(Cl)c(NCCc2cccc(F)c2)nc1N`: the inhibition in data set [2] is 46%. The IC50 is the concentration at which inhibition is half-maximal. For `NC(N)=NC(=O)c1nc(Cl)c(Nc2ccc3ccccc3c2)nc1N`, the inhibition in data set [2] was determined as 62%; in data set [1], 98%. Also, in data set [3], the concentration for half-maximal inhibition (IC50) came out at 0.51 µM. For the molecule `NC(N)=NC(=O)c1nc(Cl)c(OCc2ccc3ccccc3c2)nc1N`, the inhibition in data set [2] stood at 9%.

As to `NC(N)=NC(=O)c1nc(Cl)c(Sc2ccc3ccccc3c2)nc1N`, the inhibition in data set [2] amounted to 12%. In the case of `NC(N)=NC(=O)c1nc(Cl)c(Nc2ccc3ncccc3c2)nc1N`, the inhibition in data set [2] stood at 41%. `N=C(N)NC(=O)c1nc(Cl)c(N)nc1N` [AMILORIDE]: the inhibition in data set [2] was 22%; in data set [1], 65%. In data set [3], the IC50 amounted to 4.4 µM. For `NC(N)=NC(=O)c1nc(Cl)c(Nc2ccccc2)nc1N`, the inhibition amounted to 44% in data set [2] and 95% in data set [1]. With `NC(N)=NC(=O)c1ncc(-c2ccc3ccccc3c2)nc1N`, the inhibition in data set [2] was determined as 6%. On the same count and under the same terms, the figure for `NC(N)=NC(=O)c1ncc(-c2ccccc2-c2ccccc2)nc1N` is 8%. Consider `NC(N)=NC(=O)c1nc(Cl)c(Nc2ccccn2)nc1N`, for which the inhibition in data set [1] is 25%. With `NC(N)=NC(=O)c1ncc(-c2ccsc2)nc1N`, the inhibition in data set [2] turned out to be 23%. Consider `COc1nc(N)c(C(=O)N=C(N)N)nc1Cl`, for which the inhibition in data set [2] came out at 21%. As for `NC(N)=NC(=O)c1nc(Cl)c(NCCc2ccccc2F)nc1N`, in data set [2], the inhibition was 34%.

As to `NC(N)=NC(=O)c1nc(Cl)c(NCc2cccc(F)c2)nc1N`, the inhibition in data set [2] is 29%; in data set [1], 90%. Take `NC(N)=NC(=O)c1nc(Cl)c(NC2CC2)nc1N`: the inhibition in data set [1] is 78%. With `NC(N)=NC(=O)c1nc(Cl)c(NC2CCCCC2)nc1N`, the inhibition was 21% in data set [2] and 92% in data set [1].

For the molecule `NC(N)=NC(=O)c1nc(Cl)c(Oc2cc3ccccc3cn2)nc1N`, in data set [2], the inhibition was 11%. With `NC(N)=NC(=O)c1nc(Cl)c(N2CCc3ccccc3C2)nc1N`, the inhibition worked out at 52% in data set [2] and 96% in data set [1]. For the molecule `NC(N)=NC(=O)c1nc(Cl)c(NCc2ccc(Cl)cc2)nc1N`, the results for the inhibition in data set [2] and in data set [1] were 46% and 97%, respectively. Turning to `NC(N)=NC(=O)c1nc(Cl)c(Nc2ccncc2)nc1N`, the inhibition in data set [2] was 14%. For the molecule `N=C(N)NC(=O)c1ncc(-c2cccc(-c3ccsc3)c2)nc1N`, the IC50 in data set [3] is 0.64 µM. Take `NC(N)=NC(=O)c1nc(Cl)c(Sc2ccccc2)nc1N`: in data set [2], the inhibition is 11%. Still for that read-out and setting: the figure for `NC(N)=NC(=O)c1nc(Cl)c(Oc2ccc3ccccc3n2)nc1N` is 34%. As for `NC(N)=NC(=O)c1nc(Cl)c(NCc2ccccc2Cl)nc1N`, the values for the inhibition in data set [2] and in data set [1] were 31% and 90%, respectively.

`NC(N)=NC(=O)c1ncc(Cc2ccccc2)nc1N`: the inhibition in data set [2] turned out to be 4%. Take `CN1CCN(c2nc(N)c(C(=O)N=C(N)N)nc2Cl)CC1`: in data set [1], the inhibition came to 51%. For the molecule `NC(N)=NC(=O)c1nc(Cl)c(Nc2ccc(C(F)(F)F)cc2)nc1N`, the inhibition in data set [2] is 50%. Same read-out and setting: the figure for `NC(N)=NC(=O)c1nc(Cl)c(Oc2ccc3cccnc3c2)nc1N` is 32%. On to `NC(N)=NC(=O)c1nc(Cl)c(Oc2ccccc2)nc1N`, for which the inhibition in data set [2] was 23%; in data set [1], 90%. Take `NC(N)=NC(=O)c1ncc(-c2cccc(-c3ccccc3)c2)nc1N`: the inhibition in data set [2] was found to be 72%. Further, the IC50 turned out to be 0.49 µM in data set [3] and 0.95 µM in data set [4]. The concentration at 0.5 h in data set [5] came out at 2900 nM; in data set [6] it was 79 nM. Also, the Activity entry in data set [7] was “Dose-dependent effect”. Further, the outcome in data set [8] was Active. In the case of `NC(N)=NC(=O)c1nc(Cl)c(N2CCc3ccccc32)nc1N`, the inhibition in data set [2] amounted to 46%; in data set [1], 89%. In the case of `CSc1nc(N)c(C(=O)N=C(N)N)nc1Cl`, the inhibition in data set [2] is 12%. In the case of `CC(C)(C)Nc1nc(N)c(C(=O)N=C(N)N)nc1Cl`, the inhibition in data set [1] is 48%. Regarding `C=CCNc1nc(N)c(C(=O)N=C(N)N)nc1Cl`, the values for the inhibition in data set [2] and in data set [1] were 16% and 78%, respectively. Turning to `NC(N)=NC(=O)c1ncc(-c2cccc3ccccc23)nc1N`, in data set [2], the inhibition was found to be 21%. For `NC(N)=NC(=O)c1nc(Cl)c(O)nc1N`, in data set [1], the inhibition stood at 9%. As for `NC(N)=NC(=O)c1ncc(-c2cccc(-c3ccsc3)c2)nc1N`, the inhibition in data set [2] stood at 58%; in data set [1], 90%. On the same counts, the results for `NC(N)=NC(=O)c1ncc(-c2cccc(-c3ccoc3)c2)nc1N` are 30% and 82%. On the same counts, the results for `NC(N)=NC(=O)c1nc(Cl)c(NCc2ccccc2F)nc1N` are 26% and 92%.
